The source made the active and inactive calls. The calls are words filed in the database; no cut-off is given here.
How the values were obtained:
[1] = molecular target: T1, Steryl-sulfatase (Homo sapiens) (UniProt P08842); assay: Inhibition of steroid sulfatase (unknown origin) at 10 uM
T1 sequence (whole entry): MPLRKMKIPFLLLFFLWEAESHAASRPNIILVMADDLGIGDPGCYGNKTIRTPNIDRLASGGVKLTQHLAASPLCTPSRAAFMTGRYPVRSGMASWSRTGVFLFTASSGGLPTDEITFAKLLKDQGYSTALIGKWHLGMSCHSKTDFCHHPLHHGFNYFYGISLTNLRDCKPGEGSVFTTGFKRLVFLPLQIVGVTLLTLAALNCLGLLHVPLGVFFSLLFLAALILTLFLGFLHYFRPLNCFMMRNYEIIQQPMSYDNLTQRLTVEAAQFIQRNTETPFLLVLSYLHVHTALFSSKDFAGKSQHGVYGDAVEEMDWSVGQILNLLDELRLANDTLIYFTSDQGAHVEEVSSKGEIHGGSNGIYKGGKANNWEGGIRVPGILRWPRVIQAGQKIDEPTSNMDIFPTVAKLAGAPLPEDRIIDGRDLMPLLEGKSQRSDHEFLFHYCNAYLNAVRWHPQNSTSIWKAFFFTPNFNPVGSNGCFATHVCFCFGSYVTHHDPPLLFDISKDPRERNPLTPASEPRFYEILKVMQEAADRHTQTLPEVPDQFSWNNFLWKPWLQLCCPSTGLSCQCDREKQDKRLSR
How it was run: (§1)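 STS source was lysate of human JEG-3 choriocarcinoma cells at 125 µg protein/mL. Substrate was [³H]E₁S adjusted to 20 µM with unlabelled E₁S. Inhibitor was added at a single 10 µM or at 0.5–20 µM, incubated for 1 h. Product was extracted into toluene, with [4-¹⁴C]E₁ correcting for losses. Values are % inhibition, triplicate mean.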

[2] = molecular target: T1, Steryl-sulfatase (Homo sapiens); assay: Inhibition of steroid sulfatase in human JEG-3 cells assessed as […]Estrone formation using [3H]E1S as substrate at 10 uM; type: cell-based
How it was run: (§2)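 Intact JEG-3 monolayers were incubated for 20 h at 37 °C in serum-free EMEM with [³H]E₁S (5 pmol, 60 Ci/mmol), with or without inhibitor. Estrone was separated from E₁S by toluene partition, with [¹⁴C]estrone correcting for recovery. Counts were read by scintillation, and hydrolysed E₁S mass was derived from ³H counts and substrate specific activity. Values are triplicate means.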

[3] = molecular target: T1, Steryl-sulfatase (Homo sapiens); assay: Inhibition of steroid sulfatase (unknown origin); how it was run: as §1
[4] = molecular target: T1, Steryl-sulfatase (Homo sapiens); assay: Inhibition of steroid sulfatase (unknown origin) at 20 uM; how it was run: as §1
[5] = molecular target: T1, Steryl-sulfatase (Homo sapiens); assay: Inhibition of steroid sulfatase in human JEG-3 cells assessed as […]Estrone formation using [3H]E1S as substrate at 20 uM; type: cell-based; how it was run: as §2
Steryl-sulfatase = molecular target: T2, Steryl-sulfatase (Homo sapiens, UniProt P08842); assay: (§3) Inhibition of steroid sulfatase in human JEG-3 cells assessed as […]Estrone formation using [3H]E1S as substrate; type: cell-based; how it was run: as §2
T2 sequence (P08842 whole entry): T1 sequence (whole entry)

[6] = molecular target: T1, Steryl-sulfatase (Homo sapiens); assay: as §3; type: cell-based; how it was run: as §2

SMILES	inhibition [1]	also measured
CNS(=O)(=O)Oc1ccc(NC(=O)C2CCCC2)cc1	Active	–
CNS(=O)(=O)Oc1ccc(NC(=O)C2CCCCC2)cc1	Active	–
CCS(=O)(=O)Oc1ccc(NC(=O)C2CCCCC2)cc1	Active	–
CN(C)S(=O)(=O)Oc1ccc(NC(=O)C2CCCCC2)cc1	Active	–
NS(=O)(=O)Oc1ccc(NC(=O)C2CCCCC2)cc1	55.7%	inhibition [2]: 86.1%; inhibition [3]: Dose-dependent effect; inhibition [4]: 72%; inhibition [5]: 93.9%; IC50 (Steryl-sulfatase): 421 nM; inhibition [6]: Dose-dependent effect
Cc1ccc(S(=O)(=O)Oc2ccc(NC(=O)C3CCCCC3)cc2)cc1	Active	–
Cc1ccc(S(=O)(=O)Oc2ccc(NC(=O)C3CCCC3)cc2)cc1	Active	–
